Reference: ChEMBL document CHEMBL4321862, “Application of Bivalent Bioisostere Concept on Design and Discovery of Potent Opioid Receptor Modulators” (J Med Chem, 2019)
The source made the active and inactive calls.

Experiments:
[1] = Selectivity index, ratio of Ki for mouse kappa opioid receptor expressed in CHO cells to Ki for mouse mu opioid receptor expressed in CHO cells
Mu-type opioid receptor [2] = molecular target: T1, Mu-type opioid receptor (Mus musculus, UniProt P42866); assay: Displacement of [3H]-Naloxone from mouse mu opioid receptor expressed in CHO cells incubated for […] by competitive radioligand binding assay; format: cell-based
[3] = molecular target: Kappa-type opioid receptor (Mus musculus, UniProt P33534); assay: Displacement of [3H]-[…] from mouse kappa opioid receptor expressed in CHO cells incubated for […] by competitive radioligand binding assay; format: cell-based
Mu-type opioid receptor [4] = molecular target: T1, Mu-type opioid receptor; assay: Agonist activity at recombinant mouse mu opioid receptor expressed in CHO cell membrane assessed as [35]-GTPgammaS binding incubated for […] by scintillation counting method
[5] = molecular target: Delta-type opioid receptor (Homo sapiens, UniProt P41143); assay: Displacement of [3H]-[…] from human delta opioid receptor expressed in CHO cells incubated for […] by competitive radioligand binding assay; format: cell-based
[6] = molecular target: Mu-type opioid receptor (Mus musculus) (UniProt P42866); assay: Agonist activity at recombinant mouse mu opioid receptor expressed in CHO cell membrane assessed as [35]-GTPgammaS binding incubated for […] by scintillation counting method relative to DAMGO
[7] = Selectivity index, ratio of Ki for human delta opioid receptor expressed in CHO cells to Ki for mouse mu opioid receptor expressed in CHO cells
Mus musculus [8] = assay: Inhibition of morphine-induced antinociceptive activity in Swiss Webster mouse assessed as decrease in latency to tail withdrawal at 10 mg/kg, sc administered 5 mins before morphine stimulation observed for 20 mins by warm water tail withdrawal assay; format: functional, organism-based
How it was run: (§1)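 Male Swiss Webster mice, n ≥ 5, baseline latency 2–4 s. Test compound given s.c. 5 min before morphine 10 mg/kg. Tail immersion at 56 ± 0.1 °C 20 min after morphine, 10 s cutoff, %MPE per mouse.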

Mus musculus [9] = assay: Inhibition of morphine-induced antinociceptive activity in subcutaneously dosed Swiss Webster mouse assessed as decrease in latency to tail withdrawal administered 5 mins before morphine stimulation observed for 20 mins by warm water tail withdrawal assay; format: functional; how it was run: as §1
Mus musculus [10] = assay: Antinociceptive activity in Swiss Webster mouse assessed as increase in latency to tail withdrawal at 10 mg/kg, sc observed for 20 mins by warm water tail withdrawal assay; format: functional, organism-based
How it was run: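 Male Swiss Webster mice, 25–30 g, n = 5 per group, baseline tail latency 2–4 s accepted. Compound given s.c. in saline or water. Tail immersed in 56 ± 0.1 °C water 20 min post-dose, 10 s cutoff. %MPE = [(test − control)/(10 − control)] × 100. Saline and morphine as controls.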

| SMILES | Ratio Ki [1] | Ki (Mu-type opioid receptor [2]) [nM] | Ki [3] [nM] | EC50 (Mu-type opioid receptor [4]) [nM] | Ki [5] [nM] | Emax [6] [%] | Ratio Ki [7] | inhibition (Mus musculus [8]) | AD50 (Mus musculus [9]) [mg/kg] | Activity (Mus musculus [10]) |
| --- | --- | --- | --- | --- | --- | --- | --- | --- | --- | --- |
| Cl.O=C(N[C@H]1CC[C@@]2(O)[C@H]3Cc4ccc(O)c5c4[C@@]2(CCN3CC2CC2)[C@H]1O5)c1cccc2sccc12 | 9 | 0.26 | 2.35 | 1.05 | 6.85 | 16.1 | 26.3 | – | – | – |
| Cl.O=C(N[C@@H]1CC[C@@]2(O)[C@H]3Cc4ccc(O)c5c4[C@@]2(CCN3CC2CC2)[C@H]1O5)c1csc2ccccc12 | 3.4 | 0.14 | 0.48 | 0.37 | 18.6 | 29.9 | 133.21 | – | – | – |
| Cl.O=C(N[C@H]1CC[C@@]2(O)[C@H]3Cc4ccc(O)c5c4[C@@]2(CCN3CC2CC2)[C@H]1O5)c1coc2ccccc12 | 12.5 | 0.27 | 3.37 | 1.57 | 16.8 | 18.7 | 62.3 | Active | 2.51 | – |
| Cl.O=C(N[C@@H]1CC[C@@]2(O)[C@H]3Cc4ccc(O)c5c4[C@@]2(CCN3CC2CC2)[C@H]1O5)c1ccc2ccsc2c1 | 1.3 | 0.15 | 0.2 | 0.21 | 2.04 | 58.7 | 13.6 | – | – | Active |
| Cl.O=C(N[C@H]1CC[C@@]2(O)[C@H]3Cc4ccc(O)c5c4[C@@]2(CCN3CC2CC2)[C@H]1O5)c1ccc2sccc2c1 | 5.6 | 0.39 | 2.19 | 2.47 | 11.9 | 18.9 | 30.4 | – | – | – |
| Cl.O=C(N[C@H]1CC[C@@]2(O)[C@H]3Cc4ccc(O)c5c4[C@@]2(CCN3CC2CC2)[C@H]1O5)c1ccc2occc2c1 | 12.1 | 0.35 | 4.23 | 3.72 | 29 | 17.7 | 82.9 | Active | 2.03 | – |
| Cl.O=C(N[C@@H]1CC[C@@]2(O)[C@H]3Cc4ccc(O)c5c4[C@@]2(CCN3CC2CC2)[C@H]1O5)c1cccc2occc12 | 4.7 | 0.17 | 0.8 | 0.59 | 70.5 | 23.6 | 415 | Active | 2.79 | – |
| O=C(N[C@H]1CC[C@@]2(O)[C@H]3Cc4ccc(O)c5c4[C@@]2(CCN3CC2CC2)[C@H]1O5)c1cccc2ccoc12 | – | – | 5.12 | – | – | 12.9 | – | – | – | – |
| Cl.O=C(N[C@@H]1CC[C@@]2(O)[C@H]3Cc4ccc(O)c5c4[C@@]2(CCN3CC2CC2)[C@H]1O5)c1cccc2sccc12 | 4.7 | 0.16 | 0.75 | 0.32 | 24 | 23.1 | 150.3 | – | – | – |
| Cl.O=C(N[C@H]1CC[C@@]2(O)[C@H]3Cc4ccc(O)c5c4[C@@]2(CCN3CC2CC2)[C@H]1O5)c1ccc2ccoc2c1 | 5.7 | 0.29 | 1.66 | 2.23 | 30.7 | 30.5 | 105.8 | – | – | – |
| Cl.O=C(N[C@@H]1CC[C@@]2(O)[C@H]3Cc4ccc(O)c5c4[C@@]2(CCN3CC2CC2)[C@H]1O5)c1ccc2sccc2c1 | 1.5 | 0.14 | 0.21 | 0.19 | 1.36 | 75.4 | 9.7 | – | – | Active |
| Cl.O=C(N[C@@H]1CC[C@@]2(O)[C@H]3Cc4ccc(O)c5c4[C@@]2(CCN3CC2CC2)[C@H]1O5)c1cccc2ccsc12 | 8.5 | 0.19 | 1.62 | 2.97 | 38.9 | – | 204.9 | – | – | – |
| Cl.O=C(N[C@@H]1CC[C@@]2(O)[C@H]3Cc4ccc(O)c5c4[C@@]2(CCN3CC2CC2)[C@H]1O5)c1coc2ccccc12 | 2.3 | 0.13 | 0.3 | 0.47 | 10.3 | 43.2 | 79.2 | – | – | – |
| Cl.O=C(N[C@@H]1CC[C@@]2(O)[C@H]3Cc4ccc(O)c5c4[C@@]2(CCN3CC2CC2)[C@H]1O5)c1cc2ccccc2s1 | 1.4 | 0.14 | 0.2 | 0.24 | 1.39 | 59 | 9.9 | – | – | Active |
| Cl.O=C(N[C@@H]1CC[C@@]2(O)[C@H]3Cc4ccc(O)c5c4[C@@]2(CCN3CC2CC2)[C@H]1O5)c1ccc2occc2c1 | 1.4 | 0.15 | 0.21 | 0.41 | 5.31 | 52.2 | 35.4 | – | – | Active |
| Cl.O=C(N[C@@H]1CC[C@@]2(O)[C@H]3Cc4ccc(O)c5c4[C@@]2(CCN3CC2CC2)[C@H]1O5)c1cc2ccccc2o1 | 1.4 | 0.16 | 0.23 | 0.39 | 1.94 | 64.5 | 12.1 | – | – | Active |
| Cl.O=C(N[C@H]1CC[C@@]2(O)[C@H]3Cc4ccc(O)c5c4[C@@]2(CCN3CC2CC2)[C@H]1O5)c1csc2ccccc12 | 11.9 | 0.2 | 2.39 | 1.85 | 9.07 | 14.3 | 45.4 | – | – | – |
| Cl.O=C(N[C@H]1CC[C@@]2(O)[C@H]3Cc4ccc(O)c5c4[C@@]2(CCN3CC2CC2)[C@H]1O5)c1ccc2ccsc2c1 | 13.3 | 0.28 | 3.72 | 3.01 | 22.3 | 18.1 | 79.6 | – | – | – |
| Cl.O=C(N[C@H]1CC[C@@]2(O)[C@H]3Cc4ccc(O)c5c4[C@@]2(CCN3CC2CC2)[C@H]1O5)c1cc2ccccc2s1 | 4.5 | 0.27 | 1.21 | 4.02 | 14.3 | 22.9 | 53 | – | – | – |
| Cl.O=C(N[C@H]1CC[C@@]2(O)[C@H]3Cc4ccc(O)c5c4[C@@]2(CCN3CC2CC2)[C@H]1O5)c1cc2ccccc2o1 | 3.8 | 0.44 | 1.67 | 5.52 | 35.9 | 34 | 81.6 | Active | 3.21 | – |
